# Compounds with a hit are over-represented: about 2.6% of the library has one in this group of screens.
# SMARCA2 activ = SMARCA2 (BRM) function activators, primary screen, cell-based, luminescence, high throughput | MG213 cells, MMTV-luciferase reporter, dexamethasone, overnight | activation, % at 9.1 µM | hit rate 1% among 370,000 | AID 652017, 2013; in the data active means activation above about 7.8%;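 further: 0% = vehicle wells and 100% = reference activator wells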
# ARFGAP1 inh = inhibitors of rat ARFGAP1 GAP activity, primary screen, biochemical, fluorescence polarization, GDP tracer. ADP-ribosylation factor GTPase-activating protein 1 (Rattus norvegicus), Q62848. hit rate 0.26% among 360,000. inhibition, % at 16.5 µM. Arfgap1-stimulated ARF1 GTP hydrolysis, GDP FP detection;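 active means inhibition above a per-plate limit, mean inhibition of low control wells plus 3 SD, cut at about 25% in these data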;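 further: 0% = DMSO wells with enzyme and 100% = wells lacking Arfgap1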
# Target sequence (Q62848 1-136 limits assumed): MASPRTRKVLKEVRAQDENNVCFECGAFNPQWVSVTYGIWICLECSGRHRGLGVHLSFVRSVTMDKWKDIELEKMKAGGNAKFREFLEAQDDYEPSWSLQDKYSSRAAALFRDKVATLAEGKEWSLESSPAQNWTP
#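 Assay system: Rat Arfgap1 GAP domain (His6, aa 1-136), purified enzyme | Buffer or medium: HEPES 25 mM pH 7.5, NaCl 150 mM, MgCl2, DTT | Schedule: GTP hydrolysis reaction 2 h at 25 °C | Signal: FP of antibody-bound GDP Alexa 633 tracer, ex 620/em 688 nm | Measure: Percent inhibition of Arfgap1-stimulated GTP hydrolysis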
# esBAF inh = Bmi1 luciferase reporter increase in mESCs, primary screen, esBAF inhibitor project, mouse ES cells, Bmi1 luciferase knock-in, single point. 24 h; 100% = twice the neutral-well signal. reporter increase, % at 12.5 µM. hit rate 2% among 350,000; in the data active means activation above about 40%;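 further: 0% = median of the plate's neutral control wells and 100% = double that signal; a rise in the Bmi1 reporter signal indicates esBAF inhibition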
# ASAP1 inh = inhibitors of human ASAP1 ArfGAP activity, primary screen, biochemical, fluorescence polarization; Arf-GAP with SH3 domain, ANK repeat and PH domain-containing protein 1 (Homo sapiens), …; inhibition, % at 16.5 µM; ASAP1-stimulated ARF1 GTP hydrolysis, GDP FP detection; hit rate 0.19% among 360,000; in the data active means inhibition above about 25%;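 further: 0% = vehicle with enzyme and substrate and 100% = no enzyme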
# Active calls of the source: *; ? = inconclusive; . = no result given.
SMILES,SMARCA2 activ,ARFGAP1 inh,esBAF inh,ASAP1 inh
c1ccc(C2=NN(c3ccccc3)CC2)cc1,4.6,10.7,45.5*,10.9
C[C@H](O)[C@@H]1C(=O)N2CCc3ccc(N4CCN(C)CC4)cc3[C@@H]2C[C@@H]1N(C)C(=O)NC1CCCCC1,7.9*,14.4,-4.4,-4.5
Cc1cc(Cl)ccc1OCC(=O)Nc1ccccc1CO,0.9,8.7,42.4*,-2.5
Cc1ccc(-c2csc(C(C#N)=C3CCCC3)n2)cc1,1.1,10.7,49.2*,0.0
COc1cccc(S(=O)(=O)N[C@@H]2CC[C@@H](CCn3cc(-c4ccccn4)nn3)O[C@@H]2CO)c1,.,.,1.7,.
Cc1cc(COc2ccccc2)oc1C(=O)O,3.5,2.0,50.9*,-10.9
O=C(CN1CCOCC1)N1CC[C@@H]2[C@H](CO)Nc3ccc(-c4ccccc4F)cc3[C@@H]21,.,.,41.6*,.
C[C@H](CO)N1C[C@H](C)[C@@H](CN(C)Cc2ccc(Cl)c(Cl)c2)OCCCC[C@H](C)Oc2ccc(NC(=O)Cc3ccccc3)cc2C1=O,.,.,-0.4,.
O=[N+]([O-])c1ccc(Sc2cccc3cccnc23)cc1,4.3,3.8,46.3*,0.4
COc1ccc(CC(=O)N2CCc3ccccc3C2)cc1,0.2,6.7,13.7,11.8
COC(=O)c1ccc(CN2C(=O)NC3(CCC(C)CC3)C2=O)cc1 (stereo not drawn),1.0,-12.6,43.9*,-9.6
Cc1ccc(C)c(NC(=O)c2cc3ccccc3o2)c1,2.1,1.9,74.0*,3.1
O=C(CCS(=O)(=O)Cc1ccccc1)Nc1ncc([N+](=O)[O-])s1,0.3,-17.1,42.0*,-7.0
O=C(NCCc1ccccc1)c1cccc(Br)c1,2.2,9.9,53.4*,-8.9
CCOC(=O)CNc1ncnc2nc[nH]c12,-4.2,12.0,-2.1,6.9
Cc1c(C(=O)Oc2cccc3ccccc23)cnn1-c1ccccc1,-1.9,-6.0,44.9*,-0.7
O=C(N/N=C/C(Br)=C/c1ccccc1)NC1CCCCC1,4.5,-3.6,.,-11.6
CO[C@H]1CN(C)C(=O)c2cc(NC(=O)Nc3cc(F)ccc3F)ccc2OC[C@H](C)N(C(=O)c2ccccn2)C[C@@H]1C,.,.,4.2,.
O=C(c1ccco1)N1CCC(c2ccccc2)C1 (stereo not drawn),1.6,3.7,53.8*,-0.4
Clc1ccc2c(c1)[C@H]1OCC[C@H]1[C@@H](c1ccco1)N2,0.8,-5.3,48.4*,-5.7
CNC[C@@H]1Oc2ncc(C#Cc3cccc(OC)c3)cc2C(=O)N([C@@H](C)CO)C[C@@H]1C,.,.,4.1,.
Nc1ccc2nc(-c3cccs3)[nH]c2c1,-1.4,7.7,44.2*,3.0
Cc1ccc(Oc2nnc(-c3ccccc3)c3ccccc23)cc1,-2.0,7.3,8.3,8.1
CN(C)c1ccccc1-c1csc(N2CCC(C(N)=O)CC2)n1,6.0,-2.3,70.1*,12.0
CC(=O)c1c(C)[nH]c(C(=O)COC(=O)c2cccnc2Cl)c1C,-1.5,3.8,52.1*,10.0
SMILES,SMARCA2 activ,ARFGAP1 inh,esBAF inh,ASAP1 inh
COc1ccc(S(=O)(=O)Nc2ccc3c(c2)C(=O)N([C@@H](C)CO)C[C@@H](C)[C@@H](CN(C)C(=O)Nc2ccc4c(c2)OCO4)OCCCC[C@H](C)O3)cc1,.,.,-5.1,.
O=C(N/N=C1/CC2C=CCC12)c1cccs1 (stereo not drawn),6.5,8.1,.,2.2
Cc1nn(-c2ccc(N3CCCCC3)nn2)c(C)c1CCC(=O)Nc1cc(F)ccc1F,4.2,-2.8,63.3*,-2.7
CCOc1ccccc1NC(=O)C(=O)/C=C(\O)c1cc(OC)ccc1OC,-3.1,3.7,-2.1,-4.6
CCOC(=O)C1(Cc2cccc(OC)c2)CCCN(C(=O)c2cc(C)on2)C1 (stereo not drawn),0.6,4.2,48.4*,-8.9
O=C(Nc1ccccc1)c1cc2ccccc2c(=O)s1,1.3,0.5,.,-5.8
C[C@@H]1CN([C@H](C)CO)C(=O)c2cc(NC(=O)Nc3ccc4c(c3)OCO4)ccc2O[C@@H]1CN(C)Cc1ccc(Cl)c(Cl)c1,.,.,0.2,.
CN(C)c1ccc(NC(=O)Nc2ccc3snnc3c2)cc1,3.3,1.7,68.7*,-20.5
C/C(=N\Nc1ccc(Cl)cc1)c1ccccn1,1.7,-2.2,48.2*,-10.6
COc1ccc(OCc2cc(C(=O)N3CCN(C4CCCC4)CC3)no2)c(Cl)c1,2.7,1.7,?,-13.0
CN1C(=O)c2cc(NC(=O)Cc3ccccc3)ccc2OC[C@H]2O[C@@H](CC(=O)NCC3CC3)CC[C@H]21,.,.,2.5,.
CO[C@@H]1CN(C)C(=O)c2cc(NC(=O)c3ccccc3F)ccc2OC[C@@H](C)N(C)C[C@@H]1C,.,.,10.3,.

# Screens as filed in PubChem BioAssay.
